Results taken from ChEMBL document CHEMBL4689842, “EUbOPEN Chemogenomics Library wave 1” (2021).

Tested on: Fibroblast
Experiment: Multiplex assay against human fibroblast
Format: toxicity, cell-based
Method in brief: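 Hoechst33342, BioTracker Green Microtubule Cytoskeleton Dye, MitoTracker Red and Annexin V Alexa Fluor 680 were added to live cells at seeding, and imaging on a CQ1 microscope at 37°C and 5% CO2 followed compound addition. Gating by CellPathfinder machine learning separated cells into Hoechst high-intensity objects or normal cells, then normal cells into healthy, pyknosed or fragmented nuclei, then pyknosed cells into mitotic or apoptotic. Per cents of healthy-nucleus cells are reported for the tubulin, mitochondrial-mass and membrane-permeability phenotypes.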

[1] = 12 h, 1 µM, compound concentration 1 uM, replicate 1
[2] = 12 h, 1 µM, compound concentration 1 uM, replicate 2
[3] = 12 h, 10 µM, compound concentration 10 uM, replicate 1
[4] = 12 h, 10 µM, compound concentration 10 uM, replicate 2
[5] = 24 h, 1 µM, compound concentration 1 uM, replicate 1
[6] = 24 h, 1 µM, compound concentration 1 uM, replicate 2
[7] = 24 h, 10 µM, compound concentration 10 uM, replicate 1
[8] = 24 h, 10 µM, compound concentration 10 uM, replicate 2
[9] = 48 h, 1 µM, compound concentration 1 uM, replicate 1
[10] = 48 h, 1 µM, compound concentration 1 uM, replicate 2
[11] = 48 h, 10 µM, compound concentration 10 uM, replicate 1
[12] = 48 h, 10 µM, compound concentration 10 uM, replicate 2

CNc1cc(Oc2cc(C(=O)Nc3cc(N4CCN(C)CC4)cc(C(F)(F)F)c3)ccc2C)ncn1
Population Apoptotic (%) [1]: 61% | Population Fragmented Nuclei (%) [1]: 31% | Population Healthy Nuclei (%) [1]: 39% | Population Hoechst High Intensity Objects (%) [1]: 9% | Population Membrane Permeable-Phenotype (%) [1]: 25% | Population Mitochondria Different-Phenotype (%) [1]: 17% | Population Mitotic Cells (%) [1]: 38% | Population Normal (%) [1]: 90% | Population Pyknosed Nuclei (%) [1]: 29% | Population Tubulin-Different-Phenotype (%) [1]: 53% | Total Cell Count [1]: 147 | Population Apoptotic (%) [2]: 54% | Population Fragmented Nuclei (%) [2]: 10% | Population Healthy Nuclei (%) [2]: 73% | Population Hoechst High Intensity Objects (%) [2]: 2% | Population Membrane Permeable-Phenotype (%) [2]: 10% | Population Mitochondria Different-Phenotype (%) [2]: 60% | Population Mitotic Cells (%) [2]: 45% | Population Normal (%) [2]: 97% | Population Pyknosed Nuclei (%) [2]: 16% | Population Tubulin-Different-Phenotype (%) [2]: 52% | Total Cell Count [2]: 56 | Population Apoptotic (%) [3]: 54% | Population Fragmented Nuclei (%) [3]: 27% | Population Healthy Nuclei (%) [3]: 26% | Population Hoechst High Intensity Objects (%) [3]: 18% | Population Membrane Permeable-Phenotype (%) [3]: 37% | Population Mitochondria Different-Phenotype (%) [3]: 45% | Population Mitotic Cells (%) [3]: 45% | Population Normal (%) [3]: 81% | Population Pyknosed Nuclei (%) [3]: 46% | Population Tubulin-Different-Phenotype (%) [3]: 65% | Total Cell Count [3]: 186 | Population Apoptotic (%) [4]: 73% | Population Fragmented Nuclei (%) [4]: 24% | Population Healthy Nuclei (%) [4]: 13% | Population Hoechst High Intensity Objects (%) [4]: 33% | Population Membrane Permeable-Phenotype (%) [4]: 58% | Population Mitochondria Different-Phenotype (%) [4]: 66% | Population Mitotic Cells (%) [4]: 26% | Population Normal (%) [4]: 66% | Population Pyknosed Nuclei (%) [4]: 61% | Population Tubulin-Different-Phenotype (%) [4]: 66% | Total Cell Count [4]: 70 | Population Apoptotic (%) [5]: 61% | Population Fragmented Nuclei (%) [5]: 30% | Population Healthy Nuclei (%) [5]: 38% | Population Hoechst High Intensity Objects (%) [5]: 11% | Population Membrane Permeable-Phenotype (%) [5]: 16% | Population Mitochondria Different-Phenotype (%) [5]: 10% | Population Mitotic Cells (%) [5]: 38% | Population Normal (%) [5]: 88% | Population Pyknosed Nuclei (%) [5]: 30% | Population Tubulin-Different-Phenotype (%) [5]: 71% | Total Cell Count [5]: 163 | Population Apoptotic (%) [6]: 50% | Population Fragmented Nuclei (%) [6]: 16% | Population Healthy Nuclei (%) [6]: 63% | Population Hoechst High Intensity Objects (%) [6]: 6% | Population Membrane Permeable-Phenotype (%) [6]: 13% | Population Mitochondria Different-Phenotype (%) [6]: 68% | Population Mitotic Cells (%) [6]: 50% | Population Normal (%) [6]: 93% | Population Pyknosed Nuclei (%) [6]: 19% | Population Tubulin-Different-Phenotype (%) [6]: 51% | Total Cell Count [6]: 58 | Population Apoptotic (%) [7]: 80% | Population Fragmented Nuclei (%) [7]: 34% | Population Healthy Nuclei (%) [7]: 19% | Population Hoechst High Intensity Objects (%) [7]: 18% | Population Membrane Permeable-Phenotype (%) [7]: 15% | Population Mitochondria Different-Phenotype (%) [7]: 57% | Population Mitotic Cells (%) [7]: 19% | Population Normal (%) [7]: 81% | Population Pyknosed Nuclei (%) [7]: 45% | Population Tubulin-Different-Phenotype (%) [7]: 76% | Total Cell Count [7]: 163 | Population Apoptotic (%) [8]: 76% | Population Fragmented Nuclei (%) [8]: 16% | Population Healthy Nuclei (%) [8]: 23% | Population Hoechst High Intensity Objects (%) [8]: 48% | Population Membrane Permeable-Phenotype (%) [8]: 80% | Population Mitochondria Different-Phenotype (%) [8]: 80% | Population Mitotic Cells (%) [8]: 23% | Population Normal (%) [8]: 51% | Population Pyknosed Nuclei (%) [8]: 60% | Population Tubulin-Different-Phenotype (%) [8]: 80% | Total Cell Count [8]: 76 | Population Apoptotic (%) [9]: 84% | Population Fragmented Nuclei (%) [9]: 37% | Population Healthy Nuclei (%) [9]: 43% | Population Hoechst High Intensity Objects (%) [9]: 15% | Population Membrane Permeable-Phenotype (%) [9]: 12% | Population Mitochondria Different-Phenotype (%) [9]: 10% | Population Mitotic Cells (%) [9]: 16% | Population Normal (%) [9]: 84% | Population Pyknosed Nuclei (%) [9]: 19% | Population Tubulin-Different-Phenotype (%) [9]: 65% | Total Cell Count [9]: 150 | Population Apoptotic (%) [10]: 60% | Population Fragmented Nuclei (%) [10]: 43% | Population Healthy Nuclei (%) [10]: 52% | Population Hoechst High Intensity Objects (%) [10]: 23% | Population Mitochondria Different-Phenotype (%) [10]: 3% | Population Mitotic Cells (%) [10]: 40% | Population Normal (%) [10]: 76% | Population Pyknosed Nuclei (%) [10]: 4% | Population Tubulin-Different-Phenotype (%) [10]: 49% | Total Cell Count [10]: 158 | Population Apoptotic (%) [11]: 75% | Population Fragmented Nuclei (%) [11]: 59% | Population Healthy Nuclei (%) [11]: 10% | Population Hoechst High Intensity Objects (%) [11]: 30% | Population Membrane Permeable-Phenotype (%) [11]: 36% | Population Mitochondria Different-Phenotype (%) [11]: 54% | Population Mitotic Cells (%) [11]: 24% | Population Normal (%) [11]: 69% | Population Pyknosed Nuclei (%) [11]: 30% | Population Tubulin-Different-Phenotype (%) [11]: 72% | Total Cell Count [11]: 155 | Population Apoptotic (%) [12]: 100% | Population Fragmented Nuclei (%) [12]: 84% | Population Healthy Nuclei (%) [12]: 11% | Population Hoechst High Intensity Objects (%) [12]: 34% | Population Membrane Permeable-Phenotype (%) [12]: 20% | Population Mitochondria Different-Phenotype (%) [12]: 80% | Population Mitotic Cells (%) [12]: 0% | Population Normal (%) [12]: 65% | Population Pyknosed Nuclei (%) [12]: 4% | Population Tubulin-Different-Phenotype (%) [12]: 80% | Total Cell Count [12]: 67
